Data on 9 compounds can be found in article PMC6905387 (ACS chemical biology, 2018).

Data set [1] concerns schistosomula. Kind of data set: Schistosomicidal activity against ex vivo schistosomula. Also on record: species or system Schistosoma mansoni. Put shortly:
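Schistosomula were made by mechanical transformation of cercariae from infected Biomphalaria glabrata, then isolated on a Percoll gradient. They were cultured for 24 hr in M-199 with 10% fetal calf serum before test compound was added. Untreated larvae served as controls. Survival was followed by daily observation, and larvae without movement were scored dead.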

The test system of data set [2] is Mammalian TrxR. The note with it: ref Bioassays AID 588453 and AID 588456, cited from earlier work.
Data set [3] is described as follows: Behaviour of compound in worm culture medium. The data set is classed as physicochemical.
Data set [4] relates to adult worms. Nature of the data set: Schistosomicidal activity against ex vivo adult worms. Also on record: species or system Schistosoma mansoni. Put shortly:
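Adult Schistosoma mansoni were perfused from mice seven weeks after infection. They were cultured for 24 hr in RPMI with 10% fetal calf serum, 10 mM glutamine and 1X penicillin/streptomycin before test compound was added. Untreated worms served as controls. Worms were checked daily and scored dead when no movement was seen.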

In data set [5] the test system is Mammalian TrxR. Kind of data set: Mammalian TrxR inhibition. It counts as biochemical. The note with it: in words.
Data set [6] has as its system TGR activity in treated worms. Nature of the data set: Inhibition of TGR in treated ex vivo worms. Also on record: species or system Schistosoma mansoni. The note with it: adult worms cultured with 50 μM compound, versus DMSO-treated worms.
Data set [7] has as its target T1, SmTGR (Schistosoma mansoni, UniProt Q962Y6).
T1 sequence (Q962Y6 1-598): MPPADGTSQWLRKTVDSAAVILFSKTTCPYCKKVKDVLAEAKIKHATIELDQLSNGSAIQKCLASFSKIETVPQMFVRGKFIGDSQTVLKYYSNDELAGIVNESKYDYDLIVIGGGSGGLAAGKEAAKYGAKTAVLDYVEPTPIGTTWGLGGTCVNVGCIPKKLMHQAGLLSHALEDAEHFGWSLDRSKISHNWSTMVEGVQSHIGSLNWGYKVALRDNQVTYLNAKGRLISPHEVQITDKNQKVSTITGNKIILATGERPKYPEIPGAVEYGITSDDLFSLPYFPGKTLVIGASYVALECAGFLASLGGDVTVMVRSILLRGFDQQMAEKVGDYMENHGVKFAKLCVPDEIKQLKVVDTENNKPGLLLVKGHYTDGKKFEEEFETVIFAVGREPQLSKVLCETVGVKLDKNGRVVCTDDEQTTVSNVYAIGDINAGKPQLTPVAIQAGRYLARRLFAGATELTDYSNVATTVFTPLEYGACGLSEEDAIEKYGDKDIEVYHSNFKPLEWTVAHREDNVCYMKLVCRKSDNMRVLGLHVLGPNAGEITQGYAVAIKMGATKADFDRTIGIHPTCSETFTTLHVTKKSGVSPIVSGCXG
Nature of the data set: SmTGR enzymatic assay. The data set is classed as biochemical.

Data set [8] deals with T2, hGR (Homo sapiens, UniProt P00390).
T2 sequence (P00390 44-522): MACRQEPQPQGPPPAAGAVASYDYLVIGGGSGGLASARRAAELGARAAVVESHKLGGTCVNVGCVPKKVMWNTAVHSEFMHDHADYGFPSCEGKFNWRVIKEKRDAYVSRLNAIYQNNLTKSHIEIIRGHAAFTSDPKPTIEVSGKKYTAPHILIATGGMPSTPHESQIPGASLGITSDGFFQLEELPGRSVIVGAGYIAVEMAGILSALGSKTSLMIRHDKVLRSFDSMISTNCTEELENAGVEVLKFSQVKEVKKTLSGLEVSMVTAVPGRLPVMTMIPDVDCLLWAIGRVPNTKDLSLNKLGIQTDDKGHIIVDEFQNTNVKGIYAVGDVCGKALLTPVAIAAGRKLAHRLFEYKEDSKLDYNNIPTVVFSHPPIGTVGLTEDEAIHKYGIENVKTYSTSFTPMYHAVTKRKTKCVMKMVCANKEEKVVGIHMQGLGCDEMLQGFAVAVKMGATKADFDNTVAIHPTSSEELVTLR
Kind of data set: Activity against human glutathione reductase. It counts as biochemical. The conditions noted are these: results not shown.

Data set [9] has as its target T1, SmTGR. Nature of the data set: Steady state experiments varying NADPH at saturating DTNB. The data set is classed as biochemical.

Molecules are shown by their SMILES. pIC50: −log10 of the molar value. “Also recorded” adds a separate entry of the source.

Regarding `CCOC(=O)c1c(C)oc2c1c(CN1CCN(CCO)CC1)c(O)c1ccccc12` [Compound 6, ethyl 5-hydroxy-4-{[4-(2-hydroxyethyl)piperazin-1-yl]methyl}−2-methylnaphtho[1,2-b]furan-3-carboxylate], the Schistosomula killed was 100% in [1] (10 μM, in five days) and “killed all schistosomula” in data set [1] (50 μM, in 24 hr). Also, the pIC50 (in general, the negative decadic logarithm of the IC50, by convention in mol/L) in data set [2] (read-out: Mammalian TrxR IC50) was 5.95; in [7], 7.22. In addition, the “Solubility behaviour in culture medium” value in data set [3] is “initially precipitated in the culture medium then slowly dissolved over the following hours”. The Adult worms killed in [4] (10 μM, in five days) is on record as 9%; in [4] (50 μM, in four days), 100%. In addition, the “Selectivity for SmTGR over hTrxR” value in data set [5] is “high selectivity”. Moreover, the “GR (GSH disulfide reduction) activity in treated worms” value in [6] was “significant inhibition”. Moreover, the “TrxR (DTNB reduction) activity in treated worms” value in [6] was “significant inhibition”. Besides, in [7] (IC50 of 6 compared with IC50 of 5), the “Fold more potent than 5 (SmTGR IC50)” value was found to be 2000 fold.

Consider `NCCCCN1CCN(CCO)CC1` [Compound 3, 2-[4-(4-aminobutyl)piperazin-1-yl]ethanol], for which the pIC50 in [7] is under 2.00.

In [7], `O=C(O)c1ccc2ncccc2n1` [CID: 12426408, 1,5-Naphthyridine-2-carboxylic acid] gave a pIC50 of 2.59.

For `O=S(=O)(O)CCN1CCN(CCO)CC1` [Compound 4, 4-(2-Hydroxyethyl)-1-piperazineethanesulfonic acid], the pIC50 in [7] is 2.48.

`OCCN1CCN(Cc2cc(Cl)c3cccnc3c2O)CC1` [Compound 5, 5-chloro-7-((4-(2-hydroxyethyl)piperazin-1-yl)methyl)quinolin-8-ol]: the Schistosomula killed in data set [1] (10 μM, in five days) is 80%. Further, the Schistosomula killed result in data set [1] (50 μM, in 24 hr) is “killed all schistosomula”. In [2], the “Inhibition of mammalian hTrxR (in words)” value is “undetectable inhibition” and the “Mammalian TrxR IC50” value is “Inactive”. This compound also gave an Adult worms killed in data set [4] (10 μM, in five days) of 27%. The compound also gave an Adult worms killed in data set [4] (50 μM, in five days) of 88%. In addition, the “Selectivity for SmTGR over hTrxR” value in [5] is recorded as “high selectivity”. In data set [6], the “GR (GSH disulfide reduction) activity in treated worms” value is “significant inhibition” and the “TrxR (DTNB reduction) activity in treated worms” value was “significant inhibition”. Moreover, the pIC50 in [7] is 3.92.

Consider `OCCN1CCN(CCO)CC1` [Compound 2, 1,4-bis(2-hydroxyethyl)piperazine], for which the “SmTGR IC50” value in data set [7] (6-His-tagged SmTGRwt 20 nM, 10 min preincubation with NADPH 100 μM, DTNB 3 mM) was “inactive”.

Take `O=C(O)c1ccc(CN2CCN(CCO)CC2)nc1` [CID: 80159879, 6-((4-(2-Hydroxyethyl)piperazin-1-yl)methyl)nicotinic acid]: in data set [7], the pIC50 was 2.36.

For the compound `O=C(O)c1ccc2ccccc2c1` [CID: 7123, 2-Naphthoic acid], the negative-log IC50 (pIC50) in data set [7] is 2.96.

Turning to `O=C(O)c1ccc2cccnc2n1` [Compound 1, 1,8-naphthyridine-2-carboxylate], the “Activity against hGR” value in data set [8] was “no detectable activity”. The Schistosomula killed in data set [1] (10 μM, in five days) is given as 0%; in data set [1] (50 μM, in five days), 11%. The “Inhibition mechanism versus NADPH” value in data set [9] (NADPH 0.01 to 1 mM, DTNB 3 mM) was “mixed competitive inhibition mechanism”. The “KIS, binding of inhibitor to NADPH-bound enzyme (estimated)” value in data set [9] (at 3 mM DTNB) is 4.8 mM. In addition, in data set [2], the “Inhibition of mammalian hTrxR (in words)” value was “does not inhibit; also recorded: undetectable inhibition”. Besides, in data set [2], the “Mammalian TrxR IC50” value was “Inactive”. Moreover, the Adult worms killed in data set [4] (10 μM, in five days) is listed as 0%; in data set [4] (50 μM, in five days) it was 13%. The “Selectivity for SmTGR over hTrxR” value in [5] was “high selectivity”.
